The source of these data is ChEMBL document CHEMBL1129936, “Water soluble furoxan derivatives as NO prodrugs” (J Med Chem, 1997).

Assay [1] in a line: Nitric oxide released from prodrug in the presence of cysteine. The method, boiled down:
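Compound at 10^-4 M final was incubated 1 h at 37 °C, pH 7.4, with a 50-fold molar excess of cysteine (1:50). Nitrite was read by the Griess reaction at 540 nm after 10 min at room temperature against nitrite standards (10-80 nmol/mL). Given as percent NO2- (mol/mol) ± SEM.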

Assay [2] is described as follows: Nitric oxide released from prodrug in the absence of cysteine. The method, boiled down: (§1)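 Compound at 10^-4 M final in pH 7.4 buffered water, no thiol, held at 37 °C for 1 h or 24 h. Nitrite was measured by Griess reagent: 10 min at room temperature, absorbance at 540 nm, sodium nitrite standards 10-80 nmol/mL. Reported as percent NO2- (mol/mol) ± SEM.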
The species entered for assay [3] is Rattus norvegicus. The assay is described as follows: Relaxation of endothelium […] strips of rat aorta precontracted with noradrenaline in presence of 10 uM HbO2. Format: functional. The method, boiled down:
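Rat aortic strips in Krebs at 37 °C (95% O2-5% CO2, pH 7.4), precontracted with 1 µM noradrenaline and exposed to oxyhemoglobin 10 µM for at least 10 min before the vasodilator was added. Oxyhemoglobin came from bovine hemoglobin reduced with excess sodium dithionite at 4 °C. Relaxation concentration-response curves gave EC50.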

For assay [4], the species on record is Rattus norvegicus. Description: Relaxation of endothelium […] strips of rat aorta precontracted with noradrenaline. Format: functional. The method, boiled down:
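Rat aortic strips in Krebs solution at 37 °C, gassed 95% O2-5% CO2 (pH 7.4), equilibrated 1 h, then contracted with noradrenaline 1 µM (submaximal). Cumulative concentration-response curves for relaxation gave EC50.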

The nature of assay [5]: Nitric oxide releasing capability in the absence of cysteine after 24 hr. The method, boiled down:
as §1

The term EC50 denotes the concentration that produces a half-maximal response.

`CN(C)CCSc1no[n+]([O-])c1S(=O)(=O)c1ccccc1`: the figures for the % NO2- in assay [1] and in assay [2] were 27.9 M/M and 0 M/M, respectively. In addition, the EC50 in the assay filed under Rattus norvegicus [3] (Rattus norvegicus, Aorta) stood at 0.35 µM; in the assay filed under Rattus norvegicus [4] (Rattus norvegicus, Aorta), 0.052 µM.

As to `CN(C)CCCOc1c(-c2ccccc2)no[n+]1[O-]`, the % NO2- in assay [1] is 91.1 M/M; in assay [2], 0 M/M. Further, the EC50 was 3.63 µM in the assay listed under Rattus norvegicus [3] (Rattus norvegicus, Aorta) and 1.03 µM in the assay filed under Rattus norvegicus [4] (Rattus norvegicus, Aorta).

As for `NCCOc1no[n+]([O-])c1S(=O)(=O)c1ccccc1`, the % NO2- is 19.7 M/M in assay [1] and 0 M/M in assay [2]. Besides, the EC50 in the assay listed under Rattus norvegicus [3] (Rattus norvegicus, Aorta) stood at 0.046 µM; in the assay filed under Rattus norvegicus [4] (Rattus norvegicus, Aorta), 0.013 µM.

Take `CN(C)CCOc1c(-c2ccccc2)no[n+]1[O-]`: the % NO2- in assay [1] was 62.9 M/M; in assay [2], 6.3 M/M; in assay [5] it was 97 M/M. Moreover, the EC50 in the assay listed under Rattus norvegicus [3] (Rattus norvegicus, Aorta) came out at 2.22 µM; in the assay filed under Rattus norvegicus [4] (Rattus norvegicus, Aorta), 1.23 µM.

As to `CN(C)CCSc1c(-c2ccccc2)no[n+]1[O-]`, the % NO2- in assay [1] worked out at 35 M/M; in assay [2], 0 M/M. Further, the EC50 was 11.5 µM in the assay filed under Rattus norvegicus [3] (Rattus norvegicus, Aorta) and 1.55 µM in the assay listed under Rattus norvegicus [4] (Rattus norvegicus, Aorta).

For the compound `CN(C)CCCOc1no[n+]([O-])c1-c1ccccc1`, the figures for the % NO2- in assay [1] and in assay [2] were 3.9 M/M and 0 M/M, respectively. The EC50 in the assay filed under Rattus norvegicus [3] (Rattus norvegicus, Aorta) was found to be 124 µM; in the assay filed under Rattus norvegicus [4] (Rattus norvegicus, Aorta) it was 14.3 µM.

`CN(C)CCSc1c(S(=O)(=O)c2ccccc2)no[n+]1[O-]`: the % NO2- was found to be 58.5 M/M in assay [1], 95.3 M/M in assay [2] and 100 M/M in assay [5]. The EC50 in the assay filed under Rattus norvegicus [3] (Rattus norvegicus, Aorta) came out at 0.33 µM; in the assay listed under Rattus norvegicus [4] (Rattus norvegicus, Aorta), 0.0557 µM.

For the compound `CN(C)CCSc1no[n+]([O-])c1-c1ccccc1`, the % NO2- in assay [1] came to 2.9 M/M; in assay [2], 0 M/M. Also, the EC50 in the assay filed under Rattus norvegicus [3] (Rattus norvegicus, Aorta) was determined as 124 µM; in the assay filed under Rattus norvegicus [4] (Rattus norvegicus, Aorta) it was 48.1 µM.

For the compound “SODIUM NITROPRUSSIDE [listing 1 of 2 here]”, the % NO2- in assay [1] was 58 M/M; in assay [2], 1.5 M/M.

Turning to `CN(C)CCCOc1no[n+]([O-])c1S(=O)(=O)c1ccccc1`, the % NO2- turned out to be 20.2 M/M in assay [1] and 0 M/M in assay [2]. Moreover, the EC50 in the assay listed under Rattus norvegicus [3] (Rattus norvegicus, Aorta) was 0.13 µM; in the assay filed under Rattus norvegicus [4] (Rattus norvegicus, Aorta), 0.03 µM.

Take `CN(C)CCOc1no[n+]([O-])c1-c1ccccc1`: the results for the % NO2- in assay [1] and in assay [2] were 3.9 M/M and 0 M/M, respectively. The EC50 in the assay filed under Rattus norvegicus [3] (Rattus norvegicus, Aorta) worked out at 68 µM; in the assay filed under Rattus norvegicus [4] (Rattus norvegicus, Aorta), 7.35 µM.

As to `NCCSc1no[n+]([O-])c1-c1ccccc1`, the % NO2- in assay [1] came out at 2.8 M/M; in assay [2], 0 M/M. The EC50 was 78 µM in the assay listed under Rattus norvegicus [3] (Rattus norvegicus, Aorta) and 15.2 µM in the assay filed under Rattus norvegicus [4] (Rattus norvegicus, Aorta).

Take “SODIUM NITROPRUSSIDE [listing 2 of 2 here]”: the figures for the EC50 in the assay filed under Rattus norvegicus [3] and in the assay filed under Rattus norvegicus [4] were 0.0481 µM and 0.0215 µM, respectively.

Take `CN(C)CCS(=O)(=O)c1no[n+]([O-])c1-c1ccccc1`: the % NO2- turned out to be 8.8 M/M in assay [1] and 0 M/M in assay [2]. In addition, the EC50 worked out at 0.43 µM in the assay listed under Rattus norvegicus [3] (Rattus norvegicus, Aorta) and 0.101 µM in the assay listed under Rattus norvegicus [4] (Rattus norvegicus, Aorta).

In the case of `CN(C)CCOc1no[n+]([O-])c1S(=O)(=O)c1ccccc1`, the % NO2- was determined as 58.9 M/M in assay [1] and 0 M/M in assay [2]. In addition, the EC50 in the assay filed under Rattus norvegicus [3] (Rattus norvegicus, Aorta) was 0.048 µM; in the assay filed under Rattus norvegicus [4] (Rattus norvegicus, Aorta) it was 0.0041 µM.

`CN(C)CCS(=O)(=O)c1c(-c2ccccc2)no[n+]1[O-]`: the values for the % NO2- in assay [1], in assay [2] and in assay [5] were 36.3 M/M, 0 M/M and 33 M/M, respectively. In addition, the EC50 in the assay filed under Rattus norvegicus [3] (Rattus norvegicus, Aorta) is 1.01 µM; in the assay listed under Rattus norvegicus [4] (Rattus norvegicus, Aorta), 0.0826 µM.

As to `O=[N+]([O-])OCC(CO[N+](=O)[O-])O[N+](=O)[O-]` [NITROGLYCERIN], the % NO2- in assay [1] is 45 M/M; in assay [2], 0 M/M. This compound returned an EC50 in the assay filed under Rattus norvegicus [4] (Rattus norvegicus, Aorta) of 0.0224 µM.

For `NCCSc1c(-c2ccccc2)no[n+]1[O-]`, the % NO2- was 37.9 M/M in assay [1], 4.5 M/M in assay [2] and 56 M/M in assay [5]. For the same compound, the EC50 is 15 µM in the assay listed under Rattus norvegicus [3] (Rattus norvegicus, Aorta) and 3.48 µM in the assay listed under Rattus norvegicus [4] (Rattus norvegicus, Aorta).
